One block for each substance: values may come before it. Ends that are not written are not given here.
Key:
[1] = test system: MDA-MB-231 cells; assay: qPCR gene expression; assay type: cell-based; details: for expression of NANOG target genes (FABP5, POSTN, NRP2, PIN1, TAGLN) / expression of epithelial cell markers cytokeratin 18 and 19 (KRT18 and KRT19): MDA-MB-231, 7 days of treatment, n=3; for expression of NANOG target genes (FABP5, POSTN, NRP2, PIN1, TAGLN): compared to vehicle or aScr-pep
In short: (§1)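 Cells were treated for 7 days with test peptide, cytosolic-tail peptide alone, scrambled peptide or vehicle, then analysed by real-time qPCR for NANOG-regulated and keratin genes. CT values were normalized to GAPDH, and dissociation curves checked primer fidelity. n=3 independent experiments, each in technical triplicate; one-way ANOVA.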

[2] = biological target: FAK (Homo sapiens, UniProt Q05397); assay: Surface plasmon resonance; assay type: binding
In short: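 Biacore S200 at 25°C, with running buffer 1% DMSO/1x PBS-P+ (filtered, degassed) at 30 μL/min. FAK at 20 μg/mL in 10 mM sodium acetate pH 5.0 was amine-coupled to a CM5 chip, targeting 5000 RU, with unmodified flow cell 1 as reference. Peptide analyte: ≥5 concentrations (100 nM–100 μM) plus a repeat and a blank, multi-cycle. Association 180 s, dissociation 600 s. Regeneration with 10 mM glycine pH 2.5 for 30 s. KD from 1:1 Langmuir fit.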

[3] = biological target: NANOG (Homo sapiens, UniProt Q9H9S0); assay: Surface plasmon resonance; assay type: binding
In short: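 Purified active NANOG at 50 μg/mL in 10 mM sodium acetate pH 4.5 was amine-coupled (EDC/NHS, ethanolamine block) to a CM5 chip, targeting 5000 RU, with an unmodified reference cell. Runs used Biacore S200 at 25°C, 1% DMSO/1x PBS-P+ at 30 μL/min. Peptide series: ≥5 concentrations, 100 nM–100 μM, plus repeat and zero. Association 180 s, dissociation 600 s, glycine pH 2.5 regeneration. KD by 1:1 Langmuir kinetics.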

[4] = test system: HCC70 cells; assay: qPCR gene expression; assay type: cell-based; details: HCC70, 10 μM, 7 day treatment, compared to aScr-pep
In short: as §1

[5] = test system: HCC70; assay: Tumorsphere-initiation frequency, extreme limiting-dilution assay; assay type: cell-based; details: HCC70, ELDA, compared to aScr-pep
In short: (§2)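 Cells were treated with vehicle, Antp alone, Antp-tagged scrambled peptide or test peptide. They were plated in duplicate rows at serial dilutions of 1–20 cells/well, one 96-well plate per condition. Medium was serum-free DMEM with 20 ng/ml bFGF, 10 ng/ml EGF, 2% B27 and 10 μg/ml insulin. After 2 weeks, wells were scored sphere-positive or negative by phase-contrast microscopy. Stem-cell frequency was computed by extreme limiting dilution analysis.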

[6] = test system: MDA-MB-231 cells; assay: CellTiter-Glo proliferation; assay type: cell-based; details: MDA-MB-231, increasing concentrations, 72 h
In short: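 MDA-MB-231 cells, grown in DMEM with 1 mM sodium pyruvate and 10% heat-inactivated FCS at 37°C and 5% CO₂, were seeded at 1,000 cells/well. They were exposed for 72 h to Antp peptide alone, test peptide or vehicle (1% DMSO in PBS). Cells were lysed with CellTiter-Glo at day 0 and at 72 h, shaken 10 min in the dark, and luminescence was read. Fold change = 72 h value / day 0 value per group.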

[7] = test system: MDA-MB-468; assay: Tumorsphere-initiation frequency, extreme limiting-dilution assay; assay type: cell-based; details: MDA-MB-468, ELDA, compared to aScr-pep
In short: as §2

[8] = test system: MCF7 luminal breast cancer cells; assay: qPCR gene expression; assay type: cell-based; details: MCF7, 7 days of treatment, n=3
In short: as §1

[9] = test system: MCF7; assay: Tumorsphere-initiation frequency, extreme limiting-dilution assay; assay type: cell-based; details: MCF7 luminal breast cancer cell line, ELDA, aScr-pep vs aCx26-pep
In short: as §2

[10] = test system: MDA-MB-231; assay: as above; assay type: cell-based; details: MDA-MB-231, ELDA, compared to aScr-pep
In short: as §2

[11] = test system: HCC70 cells; assay: Subcellular fractionation and immunoblotting for FAK and NANOG; assay type: cell-based; details: HCC70, 10 μM, 48 h, immunoblot
In short: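 15×10⁶ HCC70 cells per 15 cm dish were treated 48 h with 10 μM peptide or 1% DMSO vehicle. A commercial kit gave membrane, cytoplasmic and nuclear fractions. 25 μg per fraction was run on 12% SDS-PAGE and transferred to PVDF. Blots were probed for FAK and NANOG, with HRP secondary 3 h at room temperature. Rhodamine anti-actin and Lamin A/C served as loading controls.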

[12] = test system: MDA-MB-231 luciferase-expressing tumors; assay type: in vivo, NSG mice; details: endpoint tumors
In short: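 MDA-MB-231 cells were made luciferase-expressing by lentivirus and puromycin-selected. 1×10⁶ cells went into the right subcutaneous flank of 6-week-old female NSG mice. At palpability, mice were randomized to 50 μl intratumoral 0.1 mM peptide or vehicle (1% DMSO) every other day for 20 days. Weekly IVIS: D-luciferin 150 mg/kg IP under isoflurane, total flux. Excised tumors were fixed 3 days in 4% PFA, then sectioned and stained (H&E: 7–8 mice/group; IF: 3–4 mice/group, 3 images/mouse). One-way ANOVA.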

[13] = SPR, 25°C, 1% DMSO/1x PBS-P+, 1:1 Langmuir, range given in words
[14] = MDA-MB-231, 10 μM, 7 day treatment, compared to aScr-pep
[15] = immunofluorescence, 3–4 mice per group

Chain of NANOG (Q9H9S0 whole entry): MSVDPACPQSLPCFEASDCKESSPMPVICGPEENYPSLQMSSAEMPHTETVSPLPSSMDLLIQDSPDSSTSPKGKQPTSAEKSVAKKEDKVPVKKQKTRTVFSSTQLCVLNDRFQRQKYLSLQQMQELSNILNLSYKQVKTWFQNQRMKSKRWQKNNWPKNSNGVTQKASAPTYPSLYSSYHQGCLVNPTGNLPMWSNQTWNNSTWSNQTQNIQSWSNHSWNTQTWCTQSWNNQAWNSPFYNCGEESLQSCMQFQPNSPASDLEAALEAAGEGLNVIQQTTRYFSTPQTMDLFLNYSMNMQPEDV
Chain of FAK (Q05397 whole entry): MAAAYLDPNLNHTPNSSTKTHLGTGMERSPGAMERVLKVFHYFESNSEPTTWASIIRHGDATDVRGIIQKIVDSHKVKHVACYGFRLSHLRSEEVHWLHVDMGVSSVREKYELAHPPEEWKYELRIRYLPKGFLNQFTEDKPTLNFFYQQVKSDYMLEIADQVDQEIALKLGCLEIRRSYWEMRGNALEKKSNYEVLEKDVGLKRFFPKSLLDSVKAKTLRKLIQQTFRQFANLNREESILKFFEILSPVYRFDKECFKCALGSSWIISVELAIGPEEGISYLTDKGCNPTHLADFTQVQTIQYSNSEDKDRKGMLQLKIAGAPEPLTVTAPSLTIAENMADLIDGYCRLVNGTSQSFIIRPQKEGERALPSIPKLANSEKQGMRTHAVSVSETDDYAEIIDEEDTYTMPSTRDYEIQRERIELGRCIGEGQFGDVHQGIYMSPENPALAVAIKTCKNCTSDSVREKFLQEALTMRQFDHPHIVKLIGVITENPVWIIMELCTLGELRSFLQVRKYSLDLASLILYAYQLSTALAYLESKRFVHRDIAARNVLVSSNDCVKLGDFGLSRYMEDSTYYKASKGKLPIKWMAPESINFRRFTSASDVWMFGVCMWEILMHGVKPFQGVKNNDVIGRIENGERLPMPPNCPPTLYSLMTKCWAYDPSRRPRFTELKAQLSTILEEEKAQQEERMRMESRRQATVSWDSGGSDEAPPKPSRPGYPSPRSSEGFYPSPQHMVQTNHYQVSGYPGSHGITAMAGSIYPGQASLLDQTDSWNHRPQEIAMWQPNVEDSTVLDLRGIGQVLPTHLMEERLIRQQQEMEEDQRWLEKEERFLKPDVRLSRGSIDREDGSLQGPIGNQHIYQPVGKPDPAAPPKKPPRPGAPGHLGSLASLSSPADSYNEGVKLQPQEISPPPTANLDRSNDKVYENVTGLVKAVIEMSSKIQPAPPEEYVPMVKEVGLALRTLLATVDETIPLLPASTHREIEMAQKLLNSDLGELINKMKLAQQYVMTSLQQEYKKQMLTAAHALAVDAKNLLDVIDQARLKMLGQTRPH

dissociation constant (KD) with FAK [2, 13]: micromolar
dissociation constant (KD) with NANOG [3, 13]: nanomolar
Substance: Cx26 cytosolic tail: peptide fragment of the Cx26 cytosolic (C-terminal) tail, 11 amino acids (RYCSGKSKKPV-NH2)
expression of NANOG target genes (FABP5, POSTN, NRP2, PIN1, TAGLN) [1]: no significant differences
expression of epithelial cell markers cytokeratin 18 and 19 (KRT18 and KRT19) [1]: no significant differences

Substance: aCx26-pep: peptide containing the Cx26 cytosolic tail sequence tagged with an antennapedia (Antp) leader sequence (RQIKIWFQNRRMKWKKRYCSGKSKKPV-NH2)
Oct4 mRNA levels [1, 14]: significant decrease
Sox2 levels [1, 14]: did not observe a change
expression of NANOG target genes (FABP5, POSTN, NRP2, PIN1, TAGLN) [1]: significantly decreased
expression of epithelial cell markers cytokeratin 18 and 19 (KRT18 and KRT19) [1]: significantly increased
Oct4 mRNA levels [4]: significant decrease
Sox2 levels [4]: did not observe a change
tumorsphere frequency [5]: significantly decreased
cell proliferation (CellTiter-Glo) [6]: not significantly affected
tumorsphere frequency [7]: significantly decreased
NANOG target gene expression [8]: did not significantly change
cytokeratin gene expression [8]: did not significantly change
tumorsphere frequency [9]: no significant difference
tumorsphere frequency [10]: significantly decreased
binding to FAK by SPR (result in words) [2]: did not significantly alter
binding to NANOG by SPR (result in words) [3]: did not significantly alter
FAK level in the nuclear fraction [11]: dramatic decreases
NANOG level in the nuclear fraction [11]: dramatic decreases
Ki67 staining (proliferation marker) [12, 15]: decreased
cleaved caspase 3 staining [12, 15]: increased
vimentin staining (EMT marker) [12, 15]: decreased
percent tumor viability (H&E) ([12]; vs vehicle or aScr-pep, 7–8 mice per group): significantly decreased

binding to FAK by SPR (result in words) [2]: sufficient for binding
binding to NANOG by SPR (result in words) [3]: sufficient for binding
Substance: RYCSG

— paper PMC10840808 (Molecular cancer therapeutics, 2024)
